ChEMBL document CHEMBL1123537, “Carbocyclic analogues of 5-halocytosine nucleosides” (1986)
Converted amounts (≈) assume the structure as drawn.

Assays:
[1] = test system: Epidermoid carcinoma cell line; experiment: Compound was tested for its antiviral activity against Herpes Simplex Virus-1(HF strain) in human epidermoid carcinoma cells (H.Ep.-2) measured as virus rating (VR).; format: functional
Method in brief: (§1)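 […] HSV-1 strain HF in human H.Ep.-2 monolayers (MEM, 5% calf serum growth, 2% FBS maintenance), 32 CCID50/well, in triplicate wells. Seven compound concentrations in half-log10 steps were used, cytotoxic to noncytotoxic. Plates were kept at 37 °C for 4 or 5 days; microscopic CPE was scored 0 (none) to 4 (100%) and a virus rating was calculated from the scores, with ara-A as positive control.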

[2] = Ratio of the VR of the C-cytosine nucleoside to the VR of ribavirin; format: functional
Method in brief: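 Influenza A (A0/PR/8/34 in MDCK; A2/Aichi/2/68 in primary rhesus monkey kidney) CPE-inhibition in monolayers with various media (reinforced BME or MEM plus serum, or trypsin-containing MEM). Triplicate wells at 32 CCID50/well, seven serial half-log10 concentrations spanning cytotoxic to noncytotoxic, 37 °C 4 or 5 days. CPE scored 0–4 microscopically; VR by modified Ehrlich method, divided by concurrent ribavirin VR.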

[3] = test system: Epidermoid carcinoma cell line; experiment: Compound was tested for its potency against Herpes Simplex Virus-1(HF strain) in human epidermoid carcinoma cells; format: functional; method in brief: as §1
MDCK [4] = experiment: (§2) Compound was tested for its potency against influenza virus (Ao) in MDCK cells; format: functional; settings: Canis lupus familiaris
Method in brief: (§3)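 MDCK monolayers were infected at 32 CCID50 per well, in triplicate, with seven serial half-log10 compound dilutions spanning cytotoxic to noncytotoxic levels. Media were reinforced BME or MEM with 2% FBS, or MEM with trypsin (15 or 10 μg/mL). Plates were held 4–5 days at 37 °C, CPE was scored 0–4, and VR, ratio to ribavirin VR, and MIC50 were derived.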

MDCK [5] = experiment: Compound was tested for antiviral activity against influenza virus (Ao) in MDCK cells; format: functional, Canis lupus familiaris; method in brief: as §3
Vero [6] = experiment: Compound was tested for its potency against Herpes Simplex Virus-2 (MS strain) in vero cells (african green monkey kidney cells); format: functional; settings: Chlorocebus sabaeus
Vero [7] = experiment: Compound was tested for antiviral activity against Herpes Simplex Virus-2(MS strain) in vero cells (african green monkey kidney cells); format: functional, Chlorocebus sabaeus
Oryctolagus cuniculus = species on record: Oryctolagus cuniculus; experiment: Compound was tested for antiviral activity against Herpes Simplex Virus-1 (377 strain) in primary rabbit kidney cells; format: functional
Method in brief: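 Primary rabbit kidney monolayers (MEM; 5% calf serum growth, 2% FBS maintenance) were challenged with HSV-1 E-377 (TK+), 32 CCID50/well, in triplicate. Seven half-log10 dilutions ranged from cytotoxic to noncytotoxic, with cytotoxicity and uninfected controls. After 4–5 days at 37 °C, CPE was scored 0–4 and converted to VR; ara-A ratio and 50% CPE-inhibitory concentration (MIC50) were also determined.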

MDCK [8] = experiment: as §2; format: functional, Canis lupus familiaris; method in brief: as §3
Vero [9] = experiment: C(compound) was tested for antiviral activity against Herpes Simplex Virus-2(MS strain) in vero cells (african green monkey kidney cells); format: functional, Chlorocebus sabaeus

Nc1ccn([C@@H]2C[C@H](CO)[C@@H](O)[C@H]2O)c(=O)n1
VR [1]: 0.8 | Ratio [2]: 0.73 | MIC50 [3]: 71 µg/mL (≈ 294 µM) | MIC50 (MDCK [4]): 2.6 µg/mL (≈ 10.8 µM) | VR (MDCK [5]): 3.5 | MIC50 (Vero [6]): 2.4 µg/mL (≈ 9.95 µM) | VR (Vero [7]): 3.2

Nc1ccn([C@@H]2C[C@H](CO)[C@@H](O)[C@@H]2O)c(=O)n1
VR [1]: 0.6 | Ratio [2]: 0.2 | MIC50 [3]: 95 µg/mL (≈ 394 µM) | MIC50 (MDCK [4]): 312 µg/mL (≈ 1290 µM) | MIC50 (Oryctolagus cuniculus): 30 µg/mL (≈ 124 µM) | VR (Oryctolagus cuniculus): 1.8 | VR (MDCK [5]): 0.8 | MIC50 (Vero [6]): 13 µg/mL (≈ 53.9 µM) | VR (Vero [7]): 2.4

Nc1nc(=O)n(C2CC(O)C(CO)C2)cc1Br (centres undefined)
VR [1]: 0 | MIC50 (Vero [6]): 62 µg/mL (≈ 204 µM) | VR (Vero [7]): 2.6

Nc1nc(=O)n([C@@H]2C[C@H](CO)[C@@H](O)[C@@H]2O)cc1I
VR [1]: 0 | MIC50 (Vero [6]): 197 µg/mL (≈ 537 µM) | VR (Vero [7]): 2.2

Nc1nc(=O)n([C@@H]2C[C@H](CO)[C@@H](O)[C@H]2O)cc1I
VR (MDCK [5]): 0.2 | VR (Vero [7]): 0

Nc1ccn(C2CC(CO)CC2O)c(=O)n1 (centres undefined)
VR [1]: 0 | VR (MDCK [5]): 0.1

Nc1nc(=O)n(C2CC(CO)C(O)C2O)cc1Cl (centres undefined)
Ratio [2]: 0.1 | VR (MDCK [5]): 0.4

Nc1nc(=O)n(C2CC(CO)CC2O)cc1I (centres undefined)
VR (MDCK [5]): 0 | VR (MDCK [8]): 0.5

Nc1ccn(C2CC(O)C(CO)C2)c(=O)n1 (centres undefined)
VR [1]: 0 | VR (Vero [9]): 1.9 | MIC50 (Oryctolagus cuniculus): < 26 µg/mL | VR (Oryctolagus cuniculus): 2.6 | VR (MDCK [5]): 0 | MIC50 (Vero [6]): 44 µg/mL (≈ 195 µM)

Nc1nc(=O)n(C2CC(CO)C(O)C2O)cc1Br (centres undefined)
Ratio [2]: 0.36 | MIC50 (MDCK [4]): 150 µg/mL (≈ 469 µM) | VR (MDCK [5]): 1.5

Nc1nc(=O)n(C2CC(O)C(CO)C2)cc1Cl (centres undefined)
MIC50 (Vero [6]): 270 µg/mL (≈ 1040 µM) | VR (Vero [7]): 0.7

Nc1nc(=O)n(C2CC(O)C(CO)C2)cc1I (centres undefined)
VR [1]: 0 | MIC50 (Vero [6]): 340 µg/mL (≈ 968 µM) | VR (Vero [7]): 1
